Source: ChEMBL document CHEMBL3992522, “Antileishmanial Activity of Pyrazolopyridine Derivatives and Their Potential as an Adjunct Therapy with Miltefosine” (J Med Chem, 2017)

Tests used:
[1] = Selectivity index, ratio of CC50 for African green monkey Vero cells to IC50 for Leishmania donovani MHOM/IN/80/DD8 amastigote forms infected in mouse J774 cells; type: toxicity, cell-based; conditions: read-out: Ratio CC50/IC50
Method in brief: (§1)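 CC50: Vero or J774 cells (1×10^5/well) exposed 72 h to seven two-fold dilutions, 500–7.81 μM; MTT 2 h at 37 °C, formazan in DMSO read at 540 nm. IC50: luciferase-expressing Dd8 amastigotes in J774 macrophages (1:8), 72 h, luminescence, four-parameter Hill fit. SI = CC50/IC50, IC50 mean of three experiments.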

Mus musculus [2] = test: Decrease in IL-10 level in Balb/c mouse splenocytes infected with Leishmania donovani amastigote forms at 25 mg/kg, po administered for 5 consecutive days measured on day 7 post last treatment by sandwich ELISA relative to control; type: functional; conditions: 168 h
Mus musculus [3] = test: Decrease in TGFbeta level in Balb/c mouse splenocytes infected with Leishmania donovani amastigote forms at 25 mg/kg, po administered for 5 consecutive days measured on day 4 post last treatment by sandwich ELISA relative to control; type: functional; conditions: 96 h
Leishmania donovani [4] = test: Antileishmanial activity against Leishmania donovani MHOM/IN/80/DD8 promastigote forms harboring luciferase gene at 25 uM after 72 hrs by Steady-Glo reagent based luminescence assay relative to control; type: functional; conditions: MHOM/IN/80/DD8, 72 h, read-out: GI
Method in brief: (§2)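 Exponential-phase Dd8-Luc promastigotes at 1×10^6/mL in M199 with 10% FBS, 24 °C, given 50 and 25 µM for 72 h. Vehicle 0.1% DMSO. Steady-Glo added 1:1, luminescence (RLU) read. IC50 from four-parameter Hill regression, derived only where inhibition exceeded 90%. Means of at least three independent experiments.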

Mus musculus [5] = test: Increase in IFNgamma level in Balb/c mouse splenocytes infected with Leishmania donovani amastigote forms at 25 mg/kg, po administered for 5 consecutive days measured on day 4 post last treatment by sandwich ELISA relative to control; type: functional
[6] = Cytotoxicity against African green monkey Vero cells assessed as reduction in cell viability after 72 hrs by MTT assay; type: cell-based; conditions: chlorocebus sabaeus
Method in brief: (§3)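 Vero and J774 cells seeded at 1×10^5 per well for 24 h, then exposed 72 h to seven two-fold dilutions from 500 to 7.81 μM. MTT solution (5 mg/mL stock) added for 2 h at 37 °C, formazan dissolved in DMSO and read at 540 nm. CC50 derived by the Huber and Koella method.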

[7] = Cytotoxicity against mouse J774 cells assessed as reduction in cell viability after 72 hrs by MTT assay; type: cell-based; method in brief: as §3
Leishmania donovani [8] = test: Antileishmanial activity against Leishmania donovani MHOM/IN/80/DD8 promastigote forms harboring luciferase gene at 50 uM after 72 hrs by Steady-Glo reagent based luminescence assay relative to control; type: functional; conditions: MHOM/IN/80/DD8, 72 h, read-out: GI; method in brief: as §2
Leishmania donovani [9] = test: Antileishmanial activity against Leishmania donovani MHOM/IN/80/DD8 amastigote forms harboring luciferase gene infected in mouse J774 cells at 50 uM after 72 hrs by Steady-Glo reagent based luminescence assay relative to control; type: functional; conditions: MHOM/IN/80/DD8, J774, 72 h, read-out: GI
Method in brief: (§4)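 Stationary-phase luciferase-expressing Dd8 promastigotes infected into J774 macrophages (4×10^4/mL seeded, 24 h, 37 °C, 5% CO2) at 1:8 macrophage:parasite for 24 h. Non-internalised parasites washed off. Compounds added at 50 and 25 µM in RPMI/10% FBS for 72 h. Lysis with Steady-Glo luciferin reagent plus PBS, luminescence read. Inhibition relative to untreated infected controls.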

Mus musculus [10] = test: Increase in TNFalpha level in Balb/c mouse splenocytes infected with Leishmania donovani amastigote forms at 25 mg/kg, po administered for 5 consecutive days measured on day 4 post last treatment by sandwich ELISA relative to control; type: functional
Leishmania donovani [11] = test: Antileishmanial activity against Leishmania donovani MHOM/IN/80/DD8 amastigote forms harboring luciferase gene infected in mouse J774 cells at 25 uM after 72 hrs by Steady-Glo reagent based luminescence assay relative to control; type: functional; conditions: MHOM/IN/80/DD8, J774, 72 h, read-out: GI; method in brief: as §4
Leishmania donovani [12] = test: Antileishmanial activity against Leishmania donovani MHOM/IN/80/DD8 amastigote forms harboring luciferase gene infected in mouse J774 cells after 72 hrs by Steady-Glo reagent based luminescence assay; type: functional, cell-based; conditions: MHOM/IN/80/DD8, J774, 72 h
Mus musculus [13] = test: Decrease in IL-10 level in Balb/c mouse splenocytes infected with Leishmania donovani amastigote forms at 25 mg/kg, po administered for 5 consecutive days measured on day 4 post last treatment by sandwich ELISA relative to control; type: functional; conditions: 96 h
Mus musculus [14] = test: Increase in IL-12 level in Balb/c mouse splenocytes infected with Leishmania donovani amastigote forms at 25 mg/kg, po administered for 5 consecutive days measured on day 7 post last treatment by sandwich ELISA relative to control; type: functional
[15] = Selectivity index, ratio of CC50 for mouse J774 cells to IC50 for Leishmania donovani MHOM/IN/80/DD8 amastigote forms infected in mouse J774 cells; type: toxicity, cell-based; conditions: read-out: Ratio CC50/IC50; method in brief: as §1
Leishmania donovani [16] = test: Antileishmanial activity against Leishmania donovani amastigote forms infected in Balb/c mouse assessed as inhibition of parasitic burden in liver at 5 mg/kg, po administered for 5 consecutive days measured on day 7 post last treatment by Giemsa staining based assay relative to control; type: functional; conditions: 168 h
Mus musculus [17] = test: (§5) Increase in iNOS-mediated NO generation in Balb/c mouse splenocytes infected with Leishmania donovani amastigote forms at 5 mg/kg, po for 5 consecutive days measured on day 4 and 7 post last treatment followed by soluble Leishmania donovani promastigote antigen-stimulation for 72 hrs by Griess assay relative to control; type: functional
Method in brief: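 Splenocytes from treated infected BALB/c mice (5-day regimen, i.p. test compound, oral miltefosine; n = 5) isolated day 4 and day 7 post-treatment. Cultured in phenol red-free RPMI 1640 with 5 μg/mL SLA for 72 h at 37 °C, 5% CO2. Supernatant nitrite measured by Griess assay at 540 nm against a sodium nitrite standard curve.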

Leishmania donovani [18] = test: Antileishmanial activity against Leishmania donovani amastigote forms infected in Balb/c mouse assessed as inhibition of parasitic burden in spleen at 5 mg/kg, po administered for 5 consecutive days measured on day 7 post last treatment by Giemsa staining based assay relative to control; type: functional; conditions: 168 h
Mus musculus [19] = test: as §5, with “at 25” for “at 5”, “4” for “4 and 7”; type: functional
Mus musculus [20] = test: Increase in IFNgamma level in Balb/c mouse splenocytes infected with Leishmania donovani amastigote forms at 25 mg/kg, po administered for 5 consecutive days measured on day 7 post last treatment by sandwich ELISA relative to control; type: functional
Mus musculus [21] = test: Decrease in TGFbeta level in Balb/c mouse splenocytes infected with Leishmania donovani amastigote forms at 25 mg/kg, po administered for 5 consecutive days measured on day 7 post last treatment by sandwich ELISA relative to control; type: functional; conditions: 168 h
Mus musculus [22] = test: Increase in IL-12 level in Balb/c mouse splenocytes infected with Leishmania donovani amastigote forms at 25 mg/kg, po administered for 5 consecutive days measured on day 4 post last treatment by sandwich ELISA relative to control; type: functional
Mus musculus [23] = test: Increase in TNFalpha level in Balb/c mouse splenocytes infected with Leishmania donovani amastigote forms at 25 mg/kg, po administered for 5 consecutive days measured on day 7 post last treatment by sandwich ELISA relative to control; type: functional

CCCCCCCCCCCCCCCCOP(=O)([O-])OCC[N+](C)(C)C [MILTEFOSINE]
selectivity ratio [1]: 5.3 | inhibition in vivo at 25 mg/kg (Mus musculus [2]): 92.9% | inhibition in vivo at 25 mg/kg (Mus musculus [3]): 87.5% | inhibition of growth at 25 µM (Leishmania donovani [4]): 100% | fold change (FC) (Mus musculus [5]): 9.1 | CC50 at 72 h [6]: 50.8 µM | CC50 at 72 h [7]: 55.7 µM | inhibition of growth at 50 µM (Leishmania donovani [8]): 100% | inhibition of growth at 50 µM (Leishmania donovani [9]): 100% | fold change (FC) (Mus musculus [10]): 6.5 | inhibition of growth at 25 µM (Leishmania donovani [11]): 99.8% | IC50 (Leishmania donovani [12]): 9.46 µM | inhibition in vivo at 25 mg/kg (Mus musculus [13]): 88.7% | fold change (FC) (Mus musculus [14]): 9.5 | selectivity ratio [15]: 5.8 | inhibition in vivo at 5 mg/kg (Leishmania donovani [16]): > 75% | fold change (FC) (Mus musculus [17]): 4.3 | inhibition in vivo at 5 mg/kg (Leishmania donovani [18]): > 61% | fold change (FC) (Mus musculus [19]): 7.4 | fold change (FC) (Mus musculus [20]): 8.1 | inhibition in vivo at 25 mg/kg (Mus musculus [21]): 94.6% | fold change (FC) (Mus musculus [22]): 12.9 | fold change (FC) (Mus musculus [23]): 5.3
